For series [1], the target named is T1, High affinity 3',5'-cyclic-AMP phosphodiesterase 7A (Homo sapiens, UniProt Q13946). Put plainly: Inhibition of human recombinant PDE7A1-mediated [3H]cAMP hydrolysis at 10 uM after 20 mins by scintillation proximity assay. The method, boiled down: (§1)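 Scintillation proximity assay with human recombinant full-length enzyme: PDE7A1 or PDE3A at 0.02 unit, or PDE7B at 0.5 unit. Enzyme incubated with 5 nCi [3H]cAMP for 20 min at 30 °C. SPA beads added, shaken 1 h at room temperature, then settled 30 min before counting. Single-point screens at 10 μM run in duplicate. IC50 from a sigmoidal dose−response fit.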
For orientation: In a scintillation proximity assay essentially only radioactivity close to the scintillant gives light.

Series [2] addresses T1, High affinity 3',5'-cyclic-AMP phosphodiesterase 7A. Briefly: Competitive inhibition of human recombinant PDE7A1 using 5 nM to 2 uM cAMP as substrate by Lineweaver-Burk plot analysis. The essentials: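 PDE7A1 scintillation proximity assay with unlabeled cAMP varied from 5 nM to 2 μM, against fixed [3H]cAMP tracer. Two inhibitor concentrations tested, with AMP formation measured. Data analysed by Lineweaver−Burk plots. Triplicate measurements, mean ± SEM.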

Series [3] shares this target. Briefly: Inhibition of human recombinant PDE7A1-mediated [3H]cAMP hydrolysis after 20 mins by scintillation proximity assay. The essentials:
as §1

Series [4] in a line: Cytotoxicity against rat microglia cells at 5 to 10 uM after 16 hrs by MTT assay. Type of series: cell-based. The essentials:
(§2)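 Primary neonatal rat cortical astrocytes or microglia, after 1 week in culture, exposed to compound for 16 h. MTT at 0.5 mg/mL for 4 h, then solubilized in 10% SDS/0.01 M HCl for 12 h in the dark. Absorbance read at 595 nm. Six replications in three experiments.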
Background: Tetrazolium dyes change colour on reduction, which living cells bring about.

Series [5] in a line: Cytotoxicity against rat astrocytes at 5 to 10 uM after 16 hrs by MTT assay. It is filed as cell-based. To be noted: astrocyte. The essentials:
as §2

A further series has as its system Microglia. Briefly: Antiinflammatory activity in rat microglia cells assessed as inhibition of LPS-induced nitrite production at 5 to 10 uM incubated for 1 hr prior to LPS-challenge measured after 24 hrs by Griess method. Type of series: functional, cell-based. The method, boiled down:
(§3)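 Glial cells from neonatal rat cerebral cortex; microglia and astrocytes separated by shaking and cultured 1 week. Purity >98% by OX42 and GFAP staining. Microglia kept with 10 ng/mL GM-CSF. Cells given compound for 1 h, then LPS (10 μg/mL) for 24 h. Nitrite in the supernatant measured by Griess reaction at 492/540 nm. Mean ± SD of six replications in three experiments.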
For orientation: Nitrite, measured by Griess reagent, commonly stands in for NO production.

The subject of another series is Astrocyte. Briefly: Antiinflammatory activity in rat astrocytes assessed as inhibition of LPS-induced nitrite production at 5 to 10 uM incubated for 1 hr prior to LPS-challenge measured after 24 hrs by Griess method. It is filed as functional, cell-based. The method, boiled down: as §3
Series [6] addresses T2, cGMP-inhibited 3',5'-cyclic phosphodiesterase 3A (Homo sapiens, UniProt Q14432). Briefly: Inhibition of human recombinant PDE3A-mediated [3H]cAMP hydrolysis at 10 uM after 20 mins by scintillation proximity assay. The method, boiled down: as §1
Series [7] concerns the target T2, cGMP-inhibited 3',5'-cyclic phosphodiesterase 3A. Briefly: Inhibition of human recombinant PDE3A-mediated [3H]cAMP hydrolysis after 20 mins by scintillation proximity assay. The method, boiled down:
as §1

Series [8] is filed under the species Homo sapiens. Briefly: Selectivity index, ratio of IC50 for human recombinant PDE7A1 to IC50 for human recombinant PDE3A. The essentials:
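Ratio of IC50 values for PDE7A1 and PDE3A, each obtained by scintillation proximity assay with [3H]cAMP for 20 min at 30 °C.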

Series [9] is filed under the species Homo sapiens. Put plainly: Selectivity index, ratio of IC50 for human recombinant PDE3A to IC50 for human recombinant PDE7A1.
Series [10] addresses 3',5'-cyclic-AMP phosphodiesterase 7B (Homo sapiens) (UniProt Q9NP56). Briefly: Inhibition of human recombinant PDE7B-mediated [3H]cAMP hydrolysis at 10 uM after 20 mins by scintillation proximity assay. The method, boiled down:
as §1

Series [11] deals with 3',5'-cyclic-AMP phosphodiesterase 4B (Homo sapiens, UniProt Q07343). Put plainly: Inhibition of human recombinant PDE4B2 using fluorescein 3',5'-cyclic phosphate after 60 mins by IMAP fluorescence polarization assay. The method, boiled down: (§4)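 IMAP fluorescence polarization assay. Human recombinant PDE4B2 or PDE4D3 (0.05 U) incubated with 1 nM fluorescein adenosine 3′,5′-cyclic phosphate for 60 min at ambient temperature. Stopped with IMAP binding reagent and left 1 h before reading FP. IC50 from a sigmoidal dose−response fit.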

For series [12], the target named is 3',5'-cyclic-AMP phosphodiesterase 4D (Homo sapiens, UniProt Q08499). Put plainly: Inhibition of human recombinant PDE4D3 using fluorescein 3',5'-cyclic phosphate after 60 mins by IMAP fluorescence polarization assay. The essentials: as §4
The target of series [13] is T3, High affinity 3',5'-cyclic-AMP phosphodiesterase 7A (Mus musculus) (UniProt P70453).
T3 sequence (whole entry): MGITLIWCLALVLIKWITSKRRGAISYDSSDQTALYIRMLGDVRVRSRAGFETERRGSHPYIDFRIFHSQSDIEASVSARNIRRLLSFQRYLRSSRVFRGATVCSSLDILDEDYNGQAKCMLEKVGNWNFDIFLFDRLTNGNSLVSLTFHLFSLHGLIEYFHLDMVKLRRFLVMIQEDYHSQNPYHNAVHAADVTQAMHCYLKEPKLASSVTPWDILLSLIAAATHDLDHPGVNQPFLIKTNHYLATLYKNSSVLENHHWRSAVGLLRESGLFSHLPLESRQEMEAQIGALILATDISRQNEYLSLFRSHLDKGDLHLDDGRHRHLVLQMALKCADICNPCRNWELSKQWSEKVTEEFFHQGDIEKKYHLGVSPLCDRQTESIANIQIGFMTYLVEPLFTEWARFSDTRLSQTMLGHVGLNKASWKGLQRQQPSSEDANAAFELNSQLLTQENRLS
Put plainly: Inhibition of PDE7A1 in mouse RAW cells assessed as increase in cAMP level at 10 to 30 uM after 60 mins by enzyme immunoassay. It is filed as cell-based. The essentials:
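RAW cells seeded at 3 × 10^4 per well and incubated overnight. Compound added for 60 min at 10 or 30 μM. Intracellular cAMP quantified by enzyme immunoassay kit.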

Series [14] in a line: Permeability across after 2 hrs 30 mins by pig brain lipid membrane based PAMPA-BBB assay. Type of series: ADME. To be noted: read-out: permeability. The essentials: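 PAMPA-BBB assay. Donor wells coated with porcine polar brain lipid in dodecane (20 mg/mL). Compound dissolved in EtOH/PBS pH 7.4; acceptor holds PBS/EtOH 70/30. Sandwich left 2 h 30 min at 25 °C. Concentrations read by UV at 3−5 wavelengths, in three wells and two independent runs. Ten reference drugs included for validation.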

The subject of series [15] is Mus musculus. Put plainly: Antiinflammatory activity in C57BL/6J mouse MOG(35 to 55)-induced experimental autoimmune encephalomyelitis model assessed as inhibition of clinical symptoms at 10 mg/kg, ip dosed daily for 16 days starting at day 5 after disease onset measured on day 32 post-immunization. Set-up: dose 10 mg/kg. It is filed as functional, organism-based.
Series [16] relates to Mus musculus. Briefly: Antiinflammatory activity in C57BL/6J mouse MOG(35 to 55)-induced experimental autoimmune encephalomyelitis model assessed as inhibition of clinical symptoms at 10 mg/kg, ip dosed daily for 26 days starting at day 5 after disease onset measured on day 42 post-immunization. It is filed as functional, organism-based. Set-up: dose 10 mg/kg.
Series [17] has as its system Mus musculus. Briefly: Toxicity in C57BL/6J mouse MOG(35 to 55)-induced experimental autoimmune encephalomyelitis model assessed as decrease in body weight at 10 mg/kg, ip dosed daily for 26 days starting at day 5 after disease onset measured on day 42 post-immunization. Set-up: dose 10 mg/kg, route intraperitoneal. The note with it: in vivo, 624 h. It is filed as organism-based.

Calls of active or inactive are those of the source. The calls are words filed in the database; no cut-off is given here.

T1 sequence (Q13946 whole entry): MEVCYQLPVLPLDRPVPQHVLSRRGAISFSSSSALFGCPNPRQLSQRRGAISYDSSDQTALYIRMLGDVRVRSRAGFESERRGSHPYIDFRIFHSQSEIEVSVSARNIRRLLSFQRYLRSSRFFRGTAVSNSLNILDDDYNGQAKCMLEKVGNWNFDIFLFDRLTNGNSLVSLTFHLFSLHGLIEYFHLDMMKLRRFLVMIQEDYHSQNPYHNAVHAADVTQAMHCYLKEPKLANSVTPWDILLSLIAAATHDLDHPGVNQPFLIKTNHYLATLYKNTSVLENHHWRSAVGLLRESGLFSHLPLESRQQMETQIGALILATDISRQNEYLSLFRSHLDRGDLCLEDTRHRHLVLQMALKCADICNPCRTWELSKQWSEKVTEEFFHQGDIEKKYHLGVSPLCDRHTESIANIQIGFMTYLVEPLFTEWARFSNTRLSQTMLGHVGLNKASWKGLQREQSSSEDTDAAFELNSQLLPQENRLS
T2 sequence (Q14432 whole entry): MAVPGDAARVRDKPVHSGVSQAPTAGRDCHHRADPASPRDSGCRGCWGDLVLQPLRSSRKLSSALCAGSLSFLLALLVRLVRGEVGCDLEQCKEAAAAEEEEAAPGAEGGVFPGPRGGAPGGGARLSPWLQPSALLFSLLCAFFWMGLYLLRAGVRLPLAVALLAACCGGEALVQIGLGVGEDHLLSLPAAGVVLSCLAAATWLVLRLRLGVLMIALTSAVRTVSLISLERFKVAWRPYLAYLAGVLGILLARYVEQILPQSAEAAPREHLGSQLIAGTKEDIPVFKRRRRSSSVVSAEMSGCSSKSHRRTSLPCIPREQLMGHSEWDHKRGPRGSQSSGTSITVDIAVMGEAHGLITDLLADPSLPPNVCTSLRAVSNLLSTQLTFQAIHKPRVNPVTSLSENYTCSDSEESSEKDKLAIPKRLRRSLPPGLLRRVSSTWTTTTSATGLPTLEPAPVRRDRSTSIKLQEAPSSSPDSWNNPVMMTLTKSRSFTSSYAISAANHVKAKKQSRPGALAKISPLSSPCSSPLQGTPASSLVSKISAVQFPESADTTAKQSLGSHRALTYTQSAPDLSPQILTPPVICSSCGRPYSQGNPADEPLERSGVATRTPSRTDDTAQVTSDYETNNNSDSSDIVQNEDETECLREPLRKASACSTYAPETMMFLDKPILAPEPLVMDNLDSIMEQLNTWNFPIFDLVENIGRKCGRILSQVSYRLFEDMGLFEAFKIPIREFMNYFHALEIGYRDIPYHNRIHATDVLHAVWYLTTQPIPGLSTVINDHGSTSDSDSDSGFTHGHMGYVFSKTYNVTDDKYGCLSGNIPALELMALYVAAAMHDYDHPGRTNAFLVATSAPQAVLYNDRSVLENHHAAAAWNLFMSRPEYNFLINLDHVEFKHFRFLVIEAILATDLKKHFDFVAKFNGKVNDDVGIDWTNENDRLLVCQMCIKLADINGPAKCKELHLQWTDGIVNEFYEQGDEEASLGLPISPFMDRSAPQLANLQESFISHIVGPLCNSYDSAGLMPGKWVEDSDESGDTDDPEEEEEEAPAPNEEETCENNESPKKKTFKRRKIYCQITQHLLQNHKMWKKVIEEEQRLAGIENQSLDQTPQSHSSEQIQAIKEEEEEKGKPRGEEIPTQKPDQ
Chain of 3',5'-cyclic-AMP phosphodiesterase 7B (Homo sapiens) (Q9NP56 whole entry): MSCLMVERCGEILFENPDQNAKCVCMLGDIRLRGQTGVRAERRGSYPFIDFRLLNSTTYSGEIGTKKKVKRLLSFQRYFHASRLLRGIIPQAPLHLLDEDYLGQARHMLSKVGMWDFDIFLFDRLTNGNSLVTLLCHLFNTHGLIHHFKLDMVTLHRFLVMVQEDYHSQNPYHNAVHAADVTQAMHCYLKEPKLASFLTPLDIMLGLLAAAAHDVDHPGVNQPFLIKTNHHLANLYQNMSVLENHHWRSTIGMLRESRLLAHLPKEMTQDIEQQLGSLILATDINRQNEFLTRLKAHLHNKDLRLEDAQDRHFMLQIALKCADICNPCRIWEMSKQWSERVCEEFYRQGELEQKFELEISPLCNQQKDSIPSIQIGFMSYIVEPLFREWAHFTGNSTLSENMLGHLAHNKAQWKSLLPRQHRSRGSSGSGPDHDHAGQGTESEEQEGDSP
Chain of 3',5'-cyclic-AMP phosphodiesterase 4D (Q08499 whole entry): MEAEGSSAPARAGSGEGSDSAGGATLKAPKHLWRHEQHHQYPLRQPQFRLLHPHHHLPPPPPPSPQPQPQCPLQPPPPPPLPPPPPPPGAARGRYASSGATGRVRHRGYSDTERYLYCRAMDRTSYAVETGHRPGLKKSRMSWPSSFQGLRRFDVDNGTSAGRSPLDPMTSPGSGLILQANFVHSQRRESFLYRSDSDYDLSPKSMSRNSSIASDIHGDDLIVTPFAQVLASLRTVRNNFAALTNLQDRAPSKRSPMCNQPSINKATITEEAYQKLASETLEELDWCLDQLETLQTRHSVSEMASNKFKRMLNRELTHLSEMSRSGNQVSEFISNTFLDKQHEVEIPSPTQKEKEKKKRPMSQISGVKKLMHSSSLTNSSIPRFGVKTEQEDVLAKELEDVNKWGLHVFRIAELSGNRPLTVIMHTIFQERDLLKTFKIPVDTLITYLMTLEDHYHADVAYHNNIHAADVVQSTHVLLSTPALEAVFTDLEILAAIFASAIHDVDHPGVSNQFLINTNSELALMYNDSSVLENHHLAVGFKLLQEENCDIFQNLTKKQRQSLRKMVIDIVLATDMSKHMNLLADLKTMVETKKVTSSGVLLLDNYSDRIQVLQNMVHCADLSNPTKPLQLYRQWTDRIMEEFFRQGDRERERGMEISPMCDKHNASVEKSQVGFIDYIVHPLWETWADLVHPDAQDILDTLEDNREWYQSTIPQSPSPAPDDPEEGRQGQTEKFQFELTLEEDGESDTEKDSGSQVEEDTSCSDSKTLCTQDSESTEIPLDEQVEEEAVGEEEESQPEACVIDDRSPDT
Chain of 3',5'-cyclic-AMP phosphodiesterase 4B (Q07343 whole entry): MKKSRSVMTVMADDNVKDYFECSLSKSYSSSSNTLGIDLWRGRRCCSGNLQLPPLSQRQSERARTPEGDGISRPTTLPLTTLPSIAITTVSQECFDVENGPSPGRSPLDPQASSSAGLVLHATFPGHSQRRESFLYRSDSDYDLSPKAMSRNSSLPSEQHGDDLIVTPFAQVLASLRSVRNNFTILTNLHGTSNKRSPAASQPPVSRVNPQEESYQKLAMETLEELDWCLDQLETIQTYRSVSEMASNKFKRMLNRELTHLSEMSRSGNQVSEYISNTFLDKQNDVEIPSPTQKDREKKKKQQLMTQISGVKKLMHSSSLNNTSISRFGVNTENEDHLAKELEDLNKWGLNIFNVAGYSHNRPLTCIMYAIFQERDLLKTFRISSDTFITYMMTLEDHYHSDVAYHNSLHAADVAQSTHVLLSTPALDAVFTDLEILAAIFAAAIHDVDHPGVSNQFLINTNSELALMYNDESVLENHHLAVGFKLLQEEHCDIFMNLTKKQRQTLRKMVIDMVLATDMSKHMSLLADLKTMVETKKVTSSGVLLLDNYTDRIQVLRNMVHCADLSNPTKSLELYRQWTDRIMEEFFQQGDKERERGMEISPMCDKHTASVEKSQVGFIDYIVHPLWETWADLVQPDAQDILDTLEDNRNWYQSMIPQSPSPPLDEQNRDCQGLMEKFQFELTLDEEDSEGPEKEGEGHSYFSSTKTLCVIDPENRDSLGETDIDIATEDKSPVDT

As usually defined, the inhibition is the relative decrease from the control value, in per cent. As usually defined, the Ki is a dissociation constant, usually derived from enzyme kinetics or from competition with a known ligand. By IC50 is commonly meant the concentration needed to halve the response being measured. As for `COc1cc(COC(=O)c2ccc(-c3ccccc3)o2)cc(OC)c1OC`, the values for the inhibition in series [1], in series [6] and in [10] were 57.9%, 46.1% and 23.2%, respectively. Moreover, in series [2], the Ki was found to be 5.91 µM. Moreover, the IC50 in series [3] stood at 5.17 µM; in series [7], 54.6 µM; in series [11], 12.4 µM; in [12] it was 66.3 µM. Moreover, the Activity entry in series [4] is “Non-toxic”; in series [5], “Non-toxic”; with Mus musculus [17] it was “Toxic”. Also, the outcome with Microglia, in the series with Astrocyte and in the series on Mus musculus [15] was Active. Besides, the values for the Ratio IC50 in the series listed under Homo sapiens [8] and in the series filed under Homo sapiens [9] were 0.09 and 10, respectively. For the same compound, in [13], the inhibition entry is “Active”. In addition, the Papp at 2.5 h in series [14] stood at 8.1 ×10⁻⁶ cm/s. Further, the result in the series with Mus musculus [16] was inactive.

The record behind these values is ChEMBL document CHEMBL2040739, “Effect of phosphodiesterase 7 (PDE7) inhibitors in experimental autoimmune encephalomyelitis mice. Discovery of a new chemically diverse family of compounds” (J Med Chem, 2012).
